Where two headings read alike, the source gives them in different places.
Tests used:
[1] = tested on: L. infantum promastigotes; assay: viability of promastigotes at early stages of treatment; assay type: cell-based, Leishmania infantum; conditions: 6 h, compound at IC50
In short: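 Promastigotes (5 × 10^5/ml) were incubated 6 h with test compounds or combinations at their IC50 values. Propidium iodide was added at 12 μM and samples were run immediately by flow cytometry (≥10^4 cells). The value is % PI-stained promastigotes relative to control, mean ± SEM of at least 3 experiments.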

[2] = in humans; cited from earlier work
[3] = tested on: THP-1 monocytes; assay: cytotoxicity in THP-1 monocytes; assay type: cell-based, human; conditions: for CC50: read-out: Cytotoxicity CC50, THP-1 monocytes
In short: (§1)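 THP-1 monocytes, maintained at 37 °C and 5% CO2 in RPMI with FBS and antibiotics, were seeded at 10^6/ml. They were incubated 24 h with serial dilutions of test compounds or combinations, resuspended in PBS, stained with 12 μM propidium iodide and counted by flow cytometry. CC50 is the concentration giving 50% of maximum cytotoxicity. Single-point combination tests used the alkylphosphocholine at 15 or 25 μM with peptaibol at 5 or 2 μM.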

[4] = cytotoxicity in THP-1 monocytes; assay type: cell-based, human; conditions: human, THP-1 monocytes
In short: as §1

[5] = tested on: intracellular L.infantum; assay type: cell-based, Leishmania infantum; conditions: for IC50: read-out: Intracellular amastigotes IC50
In short: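 THP-1 cells were differentiated with 1 μM retinoic acid for 72 h, then infected overnight at 1:4 cell:parasite. Infected cells were purified on Histopaque 1077 (1300g, 20 min) and exposed 24 h (37 °C, 5% CO2) to serial dilutions. Infection was scored by counting % infected cells in Giemsa-stained cytospins. For combinations, peptaibol was held at 5 or 2 μM while alkylphosphocholine was varied (15–0.2 or 25–0.2 μM). CI came from linear isoboles; SI = CC50/intracellular IC50.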

[6] = tested on: L. infantum promastigotes; assay: antileishmanial activity in promastigote cultures; assay type: cell-based, Leishmania infantum; conditions: 24 h, read-out: Promastigotes IC50
In short: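 The L. infantum field strain came from an infected dog spleen and was grown at 26 °C in RPMI with 10% heat-inactivated FBS and 2% penicillin/streptomycin. Promastigotes at 10^6/ml were incubated with serial dilutions of test compound for 24 h at 26 °C. Cells were then resuspended in PBS, stained with 12 μM propidium iodide and analysed by flow cytometry. IC50 is the concentration killing 50% of parasites.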

[7] = tested on: L. infantum promastigotes; assay: ROS production in promastigotes; assay type: cell-based, Leishmania infantum; conditions: compounds at IC50; 1 h, 3 h, 6 h
[8] = hemolytic potential on red blood cells; assay type: cell-based, human; conditions: human, red blood cells from EDTA-preserved peripheral blood
In short: (§2)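 EDTA-anticoagulated blood from healthy volunteers was spun at 900 g for 10 min and the red cells washed three times in PBS. Cells were mixed 1:1 (v/v) with serial dilutions of test compound prepared in PBS, incubated 1 h at 37 °C, and centrifuged. Supernatant absorbance was read at 550 nm, with water-lysed cells as 100% hemolysis. HC50 was derived as for IC50. Combinations used the alkylphosphocholine at 15 or 25 μM plus peptaibol at 5 or 2 μM.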

[9] = tested on: human RBCs; assay: hemolytic potential on red blood cells; assay type: cell-based; conditions: for Hemolysis HC50 / HC50 fold higher than that of HePC: human RBCs; for Hemolysis HC50: 1 h, 37 °C, 50% of maximum hemolysis with water; for % hemolysis: at 100 μM of each compound
In short: as §2

[10] = tested on: L. infantum promastigotes; assay: morphological changes in promastigotes; assay type: cell-based, Leishmania infantum; conditions: 6 h, 26 °C, at IC50; scanning electron microscopy
[11] = tested on: L. infantum promastigotes; assay: mitochondrial membrane polarization in promastigotes; assay type: cell-based, Leishmania infantum; conditions: for ΔΨm dissipation: at 6 h, relative to control, compound alone
In short: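 Promastigotes (5 × 10^5/ml) were treated with test compounds or combinations at their IC50 values for 1, 3 or 6 h, then stained with 0.1 μM MitoTracker Red CMXRos for 30 min. Flow cytometry (488 nm laser, ≥10^4 cells, debris and autofluorescence excluded) scored the % of cells fluorescing above 10^2 (log scale) at 630 nm, relative to untreated control. Data came from at least 3 experiments.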

[12] = tested on: trypanosomiasis; conditions: mouse model; ref Kumar et al., 1991; cited from earlier work
[13] = single compound, intracellular amastigote in THP-1 monocytes, 24 h

IC50 [5, 13] [µM] | IC50 ([6]; 26 °C) [µM] | Compound | ROS production in promastigotes [7] | Hemolysis HC50 [9] [µM] | morphological alterations of promastigotes [10] | CC50 ([3]; 24 h) [µM] | % hemolysis [9] [%] | HC50 fold higher than that of HePC [9] [fold] | ΔΨm dissipation [11] [%] | further results
 |  | CCCCCCCCCCCCCCCCOP(=O)([O-])OCC[N+](C)(C)C [HePC, hexadecylphosphocholine, reference compound] | low levels of ROS | 38.3 ± 2.8 | did not seem to affect noticeably the morphology |  |  |  |  | PI-stained promastigotes [1]: 5.5%; half-life [2]: 100 to 200 h; % PI-stained THP-1 cells ([3]; 15 μM HePC or 25 μM TC52, alone or combined with 5 μM AAM or 2 μM SZ, 24 h): 27.6%; CC50 at 24 h [4]: 28.6 ± 2.5 µM; IC50 ([5]; Leishmania infantum, THP-1, 24 h): 1.8 ± 0.5 µM; Selectivity Index (SI), CC50/IC50 against the intracellular form ([5]; THP-1 CC50 / intracellular amastigote IC50): 15.8; IC50 ([6]; Leishmania infantum): 8.2 ± 0.7 µM; hemolysis at 1 h, 100 µM [8]: 96.1%; mitochondrial transmembrane potential (MitoTracker retention) ([11]; compounds at IC50, 1 h, 3 h, 6 h): significantly induce accumulation of MitoTracker above the control levels
7.5 ± 0.2 | 8.7 ± 0.1 | antiamoebin [AAM] | moderate levels of ROS | 94.6 ± 2.6 | caused damage to the plasma membrane and altered flagellar morphology | 40.3 ± 3.2 | 52.9 | 2.5 | 75 | fold less cytotoxic than HePC ([3]; THP-1 CC50 ratio): 1.4 fold; fold less cytotoxic than SZ ([3]; THP-1 CC50 ratio): about 1.8 fold; trypanocidal activity [12]: exhibits trypanocidal activity
7.6 ± 1.2 | 8.2 ± 0.1 | suzukacillin A [SZ] | moderate levels of ROS | 66.9 ± 2.2 |  | 22.5 ± 3.2 | 96.6 | 1.7 | 30 | 

Reference: publication PMC6039304 (International Journal for Parasitology: Drugs and Drug …, 2018)
